Assay results published in ChEMBL document CHEMBL1143285, “Synthesis and biological evaluation of 2-phenylquinolones targeted at Tat/TAR recognition” (Bioorg Med Chem Lett, 2009).
Active and inactive are the calls of the source. No cut-off for these calls is given here.

Legend:
[1] = (§1) Inhibition of HIV Tat/TAR complex formation by fluorescence quenching assay; set-up: species or system Human immunodeficiency virus
[2] = test system: Human immunodeficiency virus 1; experiment: Antiviral activity against HIV1 infected in human Jurkat cells assessed as compound uptake after 3 hrs by fluorescence assay; format: functional; set-up: concentration or dose not given beside the values
Outline: (§2)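 Jurkat or CEM cells (2.5 × 10⁶/well) incubated in HBSS with compound at 100 µM, 3 h, 37 °C. Cells separated from medium by centrifugation through water-impermeable silicone-oil barrier, pellet lysed overnight in 0.1 M glycine–HCl pH 3.0, spun 5 min at 5600g. Compound in supernatant quantified by fluorescence at pH 3 against per-compound titration curve; reported as % uptake.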

[3] = test system: Human immunodeficiency virus 1; experiment: Antiviral activity against HIV1 infected in human CEM cells assessed as compound uptake after 3 hrs by fluorescence assay; format: functional, CCRF-CEM; outline: as §2
Jurkat [4] = experiment: Cytotoxicity against human Jurkat cells at 100 uM after 72 hrs by MTT assay; format: cell-based
Outline: (§3)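 MTT viability readout in CEM and Jurkat cells after 72 h incubation with compounds up to 100 µM; EC50 derived where applicable.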

CCRF-CEM = experiment: Cytotoxicity against human CEM cells at 100 uM after 72 hrs by MTT assay; format: cell-based; outline: as §3
[5] = Aqueous solubility in buffer; format: physicochemical
[6] = test system: Human immunodeficiency virus; experiment: as §1
Jurkat [7] = experiment: Cytotoxicity against human Jurkat cells after 72 hrs by MTT assay; format: cell-based; outline: as §3
[8] = test system: Human immunodeficiency virus 1; experiment: Antiviral activity against HIV1 infected in human Jurkat cells assessed as compound uptake after 3 hrs by fluorescence assay in presence of lipofectamine; format: functional

| Structure (SMILES) | Ki [1] [nM] | solubility [5] | Activity [6] | Activity [2] [%] | Activity [3] [%] | Activity (Jurkat [4]) | Activity (CCRF-CEM) | EC50 (Jurkat [7]) [nM] | Activity [8] |
| --- | --- | --- | --- | --- | --- | --- | --- | --- | --- |
| COc1cc(OC)c2c(=O)cc(-c3ccc(OCCCN)c(NC(=O)CCCN(C)C)c3)n(C)c2c1 | 3030 | Soluble |  | 0.67 | 1.2 | Non-toxic | Non-toxic |  |  |
| COc1cc(OC)c2c(=O)cc(-c3ccc(OCCCN)c(NC(=O)CCc4cccnc4)c3)n(C)c2c1 |  | Soluble | inactive |  |  | Non-toxic | Non-toxic |  |  |
| COc1cc(OC)c2c(=O)cc(-c3ccc(O)c(N)c3)n(C)c2c1 |  | Soluble | inactive | 25 |  | Non-toxic | Non-toxic |  |  |
| COc1cc(OC)c2c(=O)cc(-c3ccc(OCCCN4CCCCC4)cc3)n(C)c2c1 | 1020 | Soluble |  | 3.27 |  |  |  | 94700 |  |
| Cn1cc(C(=O)O)c(=O)c2cc(N)c(N3CCN(c4ccccn4)CC3)cc21 | 2180 | Soluble |  | 23.2 | 7.5 | Non-toxic | Non-toxic |  | <=40% |
| COc1cc(OC)c2c(=O)cc(-c3ccc(OCCCN4CCCCC4)c(NC(=O)CCCN(C)C)c3)n(C)c2c1 | 2600 | Soluble |  |  |  | Non-toxic | Non-toxic |  |  |

More lines, main results first:

| Ki [1] [nM] | solubility [5] | Activity [6] | Structure (SMILES) | Activity [2] [%] | Activity [3] [%] | Activity (Jurkat [4]) | Activity (CCRF-CEM) | EC50 (Jurkat [7]) [nM] | Activity [8] |
| --- | --- | --- | --- | --- | --- | --- | --- | --- | --- |
| 3850 | Soluble |  | COc1cc(OC)c2c(=O)cc(-c3ccc(OCCCN)c(N)c3)n(C)c2c1 |  |  | Non-toxic | Non-toxic |  |  |
|  | Soluble | inactive | COc1cc(OC)c2c(=O)cc(-c3ccc(OCCCN4CCN(C)CC4)c(NC(=O)CCCN(C)C)c3)n(C)c2c1 |  |  | Non-toxic | Non-toxic |  |  |
| 1950 | Soluble |  | COc1cc(OC)c2c(=O)cc(-c3ccc(OCCCN4CCCCC4)c(N)c3)n(C)c2c1 | 0.94 | 1.8 | Non-toxic | Non-toxic |  |  |
| 1580 | Soluble |  | COc1cc(OC)c2c(=O)cc(-c3ccc(OCCCN4CCN(C)CC4)c(N)c3)n(C)c2c1 | 0.82 | 1.1 | Non-toxic | Non-toxic |  |  |
